Results on 41 compounds are retold here after ChEMBL document CHEMBL1287773, “4-aryl piperazine and piperidine amides as novel mGluR5 positive allosteric modulators” (Bioorg Med Chem Lett, 2010).

Molecules are shown by their SMILES.

For series [1], the target named is Metabotropic glutamate receptor 5 (Homo sapiens, UniProt P41594). Briefly: Positive allosteric modulation of human mGluR5 expressed in HEK293 cells assessed as Ca2+ influx by FLIPR assay. Type of series: functional, cell-based. An outline of the steps:
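HEK293 cells stably expressing human mGluR5 d isoform, plated the day before at 25,000 cells/well in DMEM with 10% dialyzed FBS. Loaded 1 h at 37 °C with 4.3 uM Fluo-4 AM in HBSS/20 mM HEPES/1 mM probenecid, pH 7.4, then washed. Eleven-concentration series added, agonist read 1 min; after 15 min, EC20 L-glutamate (final 200-300 nM) added, Ca2+ read 1 min.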

Series [2] in a line: Intrinsic clearance in human liver microsome assessed as per mg of protein. As to conditions: liver microsomes. Type of series: ADME. Background: Liver microsomes are a subcellular fraction often used to study metabolism.
Series [3] deals with Metabotropic glutamate receptor 5 (Rattus norvegicus) (UniProt P31424). Briefly: Displacement of [3H]-MPEP from rat mGluR5.
The nature of series [4]: Half life in rat. It is filed as ADME, organism-based. The following applies: in vivo.
A short description of series [5]: Oral bioavailability in dog. As to conditions: in vivo. It is filed as ADME, organism-based, Canis lupus familiaris.
The nature of series [6]: Oral bioavailability in rat. It is filed as ADME, organism-based. The following applies: in vivo.
Series [7] is described as follows: Volume of distribution in dog. It is filed as ADME, organism-based, Canis lupus familiaris. The following applies: in vivo.
Series [8] can be described thus: Ratio of drug level in brain to plasma in rat. Type of series: ADME, organism-based. As to conditions: brain and plasma, read-out: BPR.
Series [9] is described as follows: Half life in dog. It is filed as ADME, organism-based, Canis lupus familiaris. The following applies: in vivo.
Series [10] in a line: Volume of distribution in rat. The following applies: in vivo. It is filed as ADME, organism-based.
A short description of series [11]: Clearance in dog plasma. Type of series: ADME, organism-based, Canis lupus familiaris.
A short description of series [12]: Clearance in rat plasma. It is filed as ADME, organism-based.

Metabotropic glutamate receptor 5, sequence (P41594 whole entry, canonical isoform): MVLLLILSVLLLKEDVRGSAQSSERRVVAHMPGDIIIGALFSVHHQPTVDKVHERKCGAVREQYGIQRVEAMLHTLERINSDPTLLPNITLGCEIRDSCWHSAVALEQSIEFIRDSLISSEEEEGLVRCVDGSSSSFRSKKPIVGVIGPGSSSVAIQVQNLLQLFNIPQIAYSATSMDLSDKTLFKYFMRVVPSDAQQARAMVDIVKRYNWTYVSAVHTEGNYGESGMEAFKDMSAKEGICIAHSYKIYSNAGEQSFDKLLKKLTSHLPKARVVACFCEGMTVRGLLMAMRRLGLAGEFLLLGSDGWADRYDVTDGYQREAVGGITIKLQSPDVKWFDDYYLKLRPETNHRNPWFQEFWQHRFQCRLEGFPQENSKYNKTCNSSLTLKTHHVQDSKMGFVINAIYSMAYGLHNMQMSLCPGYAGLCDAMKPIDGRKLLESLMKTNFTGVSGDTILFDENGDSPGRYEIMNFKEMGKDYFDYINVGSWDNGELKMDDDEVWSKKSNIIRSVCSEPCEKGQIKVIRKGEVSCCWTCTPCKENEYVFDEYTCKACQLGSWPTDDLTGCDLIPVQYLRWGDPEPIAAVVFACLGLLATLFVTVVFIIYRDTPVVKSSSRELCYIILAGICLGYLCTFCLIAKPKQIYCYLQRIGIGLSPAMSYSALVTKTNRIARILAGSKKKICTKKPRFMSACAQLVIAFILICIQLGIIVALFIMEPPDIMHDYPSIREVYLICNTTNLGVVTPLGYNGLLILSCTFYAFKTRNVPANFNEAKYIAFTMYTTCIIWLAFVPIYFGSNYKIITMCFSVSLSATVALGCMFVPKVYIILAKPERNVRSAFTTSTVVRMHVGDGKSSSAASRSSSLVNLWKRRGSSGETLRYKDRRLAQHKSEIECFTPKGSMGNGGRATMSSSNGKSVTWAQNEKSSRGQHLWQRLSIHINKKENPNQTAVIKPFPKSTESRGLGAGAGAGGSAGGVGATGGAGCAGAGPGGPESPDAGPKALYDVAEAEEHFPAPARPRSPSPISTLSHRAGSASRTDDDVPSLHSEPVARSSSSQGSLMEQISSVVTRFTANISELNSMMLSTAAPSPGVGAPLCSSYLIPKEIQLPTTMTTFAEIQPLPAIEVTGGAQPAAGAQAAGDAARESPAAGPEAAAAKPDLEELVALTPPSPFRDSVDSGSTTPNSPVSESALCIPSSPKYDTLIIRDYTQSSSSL
Metabotropic glutamate receptor 5 (Rattus norvegicus), sequence (P31424 whole entry, looked up): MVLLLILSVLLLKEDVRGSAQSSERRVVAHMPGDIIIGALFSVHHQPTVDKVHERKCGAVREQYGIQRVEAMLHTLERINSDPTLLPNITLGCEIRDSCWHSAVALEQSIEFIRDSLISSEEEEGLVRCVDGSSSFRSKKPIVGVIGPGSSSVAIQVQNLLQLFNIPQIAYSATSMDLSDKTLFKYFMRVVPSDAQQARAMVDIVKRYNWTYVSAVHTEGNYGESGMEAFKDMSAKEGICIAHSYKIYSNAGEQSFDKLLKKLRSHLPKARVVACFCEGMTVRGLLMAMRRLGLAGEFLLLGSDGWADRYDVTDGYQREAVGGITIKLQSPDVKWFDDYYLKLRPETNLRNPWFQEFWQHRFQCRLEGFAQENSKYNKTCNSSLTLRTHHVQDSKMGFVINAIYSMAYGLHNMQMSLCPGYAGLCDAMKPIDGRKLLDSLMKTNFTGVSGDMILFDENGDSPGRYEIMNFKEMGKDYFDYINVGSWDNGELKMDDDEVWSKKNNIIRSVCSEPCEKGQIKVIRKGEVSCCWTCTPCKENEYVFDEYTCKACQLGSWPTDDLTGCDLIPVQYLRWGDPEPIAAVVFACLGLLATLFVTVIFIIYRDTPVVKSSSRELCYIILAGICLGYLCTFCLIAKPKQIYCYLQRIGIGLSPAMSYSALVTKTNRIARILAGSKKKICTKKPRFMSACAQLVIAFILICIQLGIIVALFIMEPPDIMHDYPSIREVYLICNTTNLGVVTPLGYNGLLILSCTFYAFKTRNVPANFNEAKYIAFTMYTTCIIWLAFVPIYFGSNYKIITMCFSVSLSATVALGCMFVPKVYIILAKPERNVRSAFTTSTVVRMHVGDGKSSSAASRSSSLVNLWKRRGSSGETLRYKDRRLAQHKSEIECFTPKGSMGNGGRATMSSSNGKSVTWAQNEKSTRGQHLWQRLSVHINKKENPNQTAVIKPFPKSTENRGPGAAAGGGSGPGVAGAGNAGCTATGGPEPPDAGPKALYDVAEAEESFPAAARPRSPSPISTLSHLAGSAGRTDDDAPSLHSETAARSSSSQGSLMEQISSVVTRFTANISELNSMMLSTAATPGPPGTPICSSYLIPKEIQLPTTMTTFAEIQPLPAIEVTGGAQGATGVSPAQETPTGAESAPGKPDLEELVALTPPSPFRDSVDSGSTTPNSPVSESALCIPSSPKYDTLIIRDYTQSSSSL

`O=C(COCc1ccncc1)N1CCN(c2ccc(Cl)cc2)CC1`: in [1], the EC50 came to 1.3 µM. In addition, the microsomal CLint in series [2] amounted to 17 µL/min/mg.

In [3], `O=C(COCc1ccncc1)N1CCN(c2ccc(F)cc2Cl)CC1` displayed a Ki of 2.37 µM. Further, the half-life was 7.3 h in series [4] and 2.9 h in series [9]. The bioavailability in series [5] worked out at 37%; in series [6], 41%. Further, the EC50 in [1] worked out at 0.55 µM. In addition, the microsomal CLint in series [2] is 29 µL/min/mg. The Vd was determined as 3.2 L/kg in [7] and 4.8 L/kg in series [10]. In [8], the Kp came out at 4.6. Further, the clearance stood at 38.5 mL/min/kg in [11] and 55 mL/min/kg in [12].

Take `O=C(COCc1ccncc1)N1CCN(c2ccc(Cl)cc2F)CC1`: the EC50 in [1] turned out to be 0.6 µM. The intrinsic metabolic clearance (microsomal CLint) in [2] was 38 µL/min/mg.

In the case of `Cc1cc(Cl)ccc1N1CCN(C(=O)COCc2ccncc2)CC1`, the EC50 in series [1] was determined as 0.24 µM. Moreover, the microsomal CLint in [2] turned out to be 68 µL/min/mg.

Turning to `O=C(COCc1ccncc1)N1CCN(c2ccc(Cl)cc2Cl)CC1`, in series [1], the EC50 amounted to 0.18 µM. Further, the microsomal CLint in series [2] was 76 µL/min/mg.

With `O=C(COCc1ccncc1)N1CCN(c2ccc(F)cc2F)CC1`, the EC50 in series [1] came out at 4.6 µM. The microsomal CLint in series [2] worked out at 22 µL/min/mg.

As for `O=C(COCc1ccncc1)N1CCN(c2cc(Cl)ccn2)CC1`, the EC50 in series [1] turned out to be 4.2 µM. Moreover, in series [2], the intrinsic metabolic clearance (microsomal CLint) was 4 µL/min/mg.

As for `O=C(COCc1ccncc1)N1CCC(c2ccc(Cl)cc2)CC1`, the EC50 in series [1] was determined as 0.68 µM. In addition, in series [2], the microsomal CLint turned out to be 41 µL/min/mg.

Turning to `O=C(COCc1ccncc1)N1CCC(c2ccc(F)cc2Cl)CC1`, the EC50 in series [1] was 0.37 µM. In addition, the microsomal CLint in series [2] amounted to 56 µL/min/mg.

For the compound `O=C(COCc1ccncc1)N1CCC(c2ccc(Cl)cc2Cl)CC1`, the EC50 in [1] turned out to be 0.39 µM. Further, the intrinsic metabolic clearance (microsomal CLint) in series [2] stood at 96 µL/min/mg.

As for `O=C(COCc1ccncc1)N1CCC(F)(c2ccc(Cl)cc2)CC1`, the EC50 in series [1] stood at 0.8 µM. Besides, the microsomal CLint in [2] amounted to 45 µL/min/mg.

For the compound `CC1(c2ccc(Cl)cc2)CCN(C(=O)COCc2ccncc2)CC1`, the EC50 in series [1] stood at 2.1 µM.

On to `O=C(COCc1ccncc1)N1CCC(F)(c2ccc(F)cc2Cl)CC1`, for which, in series [1], the EC50 is 6.6 µM.

Turning to `Fc1ccc(C2CCN(C(=S)COCc3ccncc3)CC2)c(Cl)c1`, the EC50 in series [1] is greater than 10.6 µM.

Consider `Clc1ccc(N2CCN(CCOCc3ccccc3)CC2)c(Cl)c1`, for which, in series [1], the EC50 was greater than 25 µM.

For the compound `O=C(CCCc1ccncc1)N1CCN(c2ccc(Cl)cc2Cl)CC1`, in series [1], the EC50 is 5.3 µM.

For the compound `O=C(CNCc1ccncc1)N1CCN(c2ccc(Cl)cc2Cl)CC1`, in series [1], the EC50 was 8.5 µM.

As for `CN(CC(=O)N1CCN(c2ccc(Cl)cc2Cl)CC1)Cc1ccncc1`, the concentration for a half-maximal effect (EC50) in series [1] was greater than 25 µM.

On to `O=C(CSCc1ccccc1)N1CCN(c2ccc(Cl)cc2Cl)CC1`, for which the EC50 in series [1] stood at 7.1 µM.

With `O=C(CSc1ccccc1)N1CCN(c2ccc(Cl)cc2Cl)CC1`, the EC50 in series [1] was greater than 25 µM.

Turning to `C[C@@H](OCc1ccncc1)C(=O)N1CCC(c2ccc(Cl)cc2F)CC1`, the EC50 in series [1] is greater than 25 µM.

Turning to `O=C(COCc1ccccn1)N1CCN(c2ccc(Cl)cc2Cl)CC1`, the EC50 in series [1] turned out to be 0.31 µM. For the same compound, the microsomal CLint in series [2] came out at 94 µL/min/mg.

With `O=C(COCc1cccnc1)N1CCN(c2ccc(Cl)cc2Cl)CC1`, the EC50 in [1] was determined as 1.09 µM. The microsomal CLint in series [2] was 210 µL/min/mg.

For `O=C(COCc1cnccn1)N1CCN(c2ccc(Cl)cc2Cl)CC1`, the EC50 in series [1] is 5.2 µM. Besides, the microsomal CLint in [2] was 4 µL/min/mg.

Turning to `O=C(COCc1ccncn1)N1CCN(c2ccc(Cl)cc2Cl)CC1`, the EC50 in series [1] worked out at 2.8 µM. In [2], the microsomal CLint is 17 µL/min/mg.

With `O=C(COCc1ncccn1)N1CCN(c2ccc(Cl)cc2Cl)CC1`, in series [1], the EC50 came to 18 µM. Besides, the microsomal CLint in series [2] came to 16 µL/min/mg.

For the compound `O=C(COCc1cscn1)N1CCN(c2ccc(Cl)cc2Cl)CC1`, the EC50 in series [1] was determined as 0.29 µM. For the same compound, the microsomal CLint in [2] is 62 µL/min/mg.

On to `O=C(COCc1cncs1)N1CCN(c2ccc(Cl)cc2Cl)CC1`, for which the EC50 in series [1] turned out to be 1.28 µM. For the same compound, in series [2], the microsomal CLint amounted to 73 µL/min/mg.

As for `O=C(COCc1ccccc1)N1CCN(c2ccccc2)CC1`, the half-maximal effective concentration (EC50) in [1] came out at 7.1 µM.

`O=C(COCc1nccs1)N1CCN(c2ccc(Cl)cc2Cl)CC1`: the EC50 in [1] is greater than 10.3 µM. The intrinsic clearance (microsomal CLint) in series [2] amounted to 80 µL/min/mg.

On to `O=C(COCc1cccs1)N1CCN(c2ccc(Cl)cc2Cl)CC1`, for which the EC50 in series [1] was determined as 0.31 µM. Moreover, the microsomal CLint in series [2] turned out to be 360 µL/min/mg.

`N#Cc1ccc(COCC(=O)N2CCN(c3ccc(Cl)cc3Cl)CC2)s1`: the EC50 in series [1] was 0.21 µM. The microsomal CLint in series [2] worked out at 110 µL/min/mg.

As for `O=C(COCc1ccccc1)N1CCN(c2ccccc2Cl)CC1`, the EC50 in series [1] stood at 1.1 µM. In addition, the microsomal CLint in series [2] was found to be 540 µL/min/mg.

As to `O=C(COCc1ccccc1)N1CCN(c2cccc(Cl)c2)CC1`, in [1], the EC50 amounted to 6.7 µM. Besides, the microsomal CLint in [2] amounted to 310 µL/min/mg.

On to `O=C(COCc1ccccc1)N1CCN(c2ccc(Cl)cc2)CC1`, for which, in series [1], the 50% effective concentration (EC50) was found to be 0.35 µM. In addition, the microsomal CLint in series [2] amounted to 290 µL/min/mg.

For the compound `O=C(COCc1ccccc1)N1CCN(c2ccc(F)cc2)CC1`, the EC50 in [1] worked out at 1.1 µM. For the same compound, the intrinsic clearance (microsomal CLint) in [2] stood at 110 µL/min/mg.

In the case of `O=C(COCc1ccccc1)N1CCN(c2ccc(Cl)cc2Cl)CC1`, the EC50 in series [1] was determined as 1.4 µM. In addition, in series [2], the microsomal CLint turned out to be 450 µL/min/mg.

For `O=C(COCc1ccccc1)N1CCN(c2ccc(F)cc2F)CC1`, the EC50 in [1] was found to be 0.3 µM. For the same compound, the microsomal CLint in series [2] came out at 580 µL/min/mg.

With `O=C(COCc1ccccc1)N1CCN(c2ccc(F)cc2Cl)CC1`, the concentration for a half-maximal effect (EC50) in [1] was determined as 0.27 µM. In addition, the microsomal CLint in series [2] was determined as 530 µL/min/mg.

On to `O=C(COCc1ccccc1)N1CCN(c2cc(Cl)ccn2)CC1`, for which the EC50 in [1] worked out at 0.57 µM. Moreover, in [2], the intrinsic metabolic clearance (microsomal CLint) was found to be 130 µL/min/mg.

In the case of `O=C(COCc1ccccc1)N1CCN(c2ccncc2)CC1`, the EC50 in series [1] was greater than 25 µM.

As a reminder, the EC50 is the concentration giving half of the maximal effect. As usually defined, the microsomal CLint is the capacity of the preparation to metabolise the compound, expressed as a volume cleared per time. What is called Ki is the dissociation constant of the complex between target and ligand, obtained from inhibition or displacement. High values mean a looser hold on the target, low ones a stronger hold on the target. For orientation: half-life means how long it takes for the measured level to halve. The low end stands for rapid decline, the high end for slow decline. For orientation: bioavailability means dose-corrected exposure relative to a reference, in per cent. A lower bioavailability goes with little systemic uptake. For orientation: Vd means the apparent volume that relates the amount in the body to the concentration in plasma or blood. Lower therefore signals confinement near the circulation. The clearance is a measure of how efficiently the substance is removed, as volume per time. Lower therefore signals a low capacity for elimination.
